According to ChEMBL document CHEMBL4808178 (J Med Chem, 2021):
The source made the active and inactive calls. No cut-off for these calls is given here.

Legend:
[1] = Toxicity in BALB/c mouse xenografted with human HCT116 cells assessed as effect on spleen tissue at 60 to 90 mg/kg, po administered twice daily for 4 weeks and measured every 3 days by HE staining based assay; format: organism-based, HCT-116; settings: in vivo, 672 h, dose 60-90 mg/kg
In short: (§1)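 Male 5-week BALB/c nude mice (16−18 g), 0.2 mL of 5 × 10⁷ cells/mL HCT-116 injected into right armpit; at ~100 mm³ randomized, 5/group; intragastric 60 or 90 mg/kg twice daily for 4 weeks; tumor volume and body weight every 3 days; after sacrifice heart, liver, spleen, lung, kidney HE-stained.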

HCT-116 [2] = experiment: Inhibition of cell stemness in human HCT116 cells assessed as reduction in SOX2 mRNA transcription levels at 20 uM after 24 hrs by RT-qPCR analysis; format: functional, cell-based
In short: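 Sorted ALDH⁺ HCT-116 cells treated 24 h; TRIZOL RNA, one-step RT-qPCR (RT 10 min 55 °C; 95 °C 1 min; 39 cycles 95 °C 10 s/60 °C 30 s) with melting-curve check; β-actin reference; fold change by 2^−ΔΔCt; t test, mean ± SD, n = 3.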

[3] = Toxicity in BALB/c mouse xenografted with human HCT116 cells assessed as effect on liver tissue at 60 to 90 mg/kg, po administered twice daily for 4 weeks and measured every 3 days by HE staining based assay; format: organism-based, HCT-116; settings: in vivo, 672 h, dose 60-90 mg/kg; in short: as §1
HCT-116 [4] = experiment: Induction of apoptosis in human HCT116 cells assessed as upregulation of cleaved caspase 9 level at 20 uM incubated for 24 hrs by Western blot analysis; format: functional, cell-based
In short: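 HCT-116 cells at 2 × 10⁵ cells/mL in DMEM/10% FBS, grown 12 h at 37 °C, then treated 24 h (vehicle DMSO). Lysates quantified by BCA, run on 10% SDS-PAGE, PVDF transfer, blocked in 5% milk/TBST, primary antibodies 4 °C overnight, HRP secondary 2 h, chemiluminescent detection; normalized to β-actin, n = 3.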

HCT-116 [5] = experiment: Induction of apoptosis in human HCT116 cells assessed as late apoptotic cells at 5 uM after 24 hrs by annexin V-FITC/propidium iodide staining based flow cytometry (reference value: 5.1%); format: functional
[6] = target: T1, Aldehyde dehydrogenase 1A1 (Homo sapiens, UniProt P00352); experiment: (§2) Inhibition of human ALDH1A1 incubated for 2 hrs
T1 sequence (P00352 whole entry): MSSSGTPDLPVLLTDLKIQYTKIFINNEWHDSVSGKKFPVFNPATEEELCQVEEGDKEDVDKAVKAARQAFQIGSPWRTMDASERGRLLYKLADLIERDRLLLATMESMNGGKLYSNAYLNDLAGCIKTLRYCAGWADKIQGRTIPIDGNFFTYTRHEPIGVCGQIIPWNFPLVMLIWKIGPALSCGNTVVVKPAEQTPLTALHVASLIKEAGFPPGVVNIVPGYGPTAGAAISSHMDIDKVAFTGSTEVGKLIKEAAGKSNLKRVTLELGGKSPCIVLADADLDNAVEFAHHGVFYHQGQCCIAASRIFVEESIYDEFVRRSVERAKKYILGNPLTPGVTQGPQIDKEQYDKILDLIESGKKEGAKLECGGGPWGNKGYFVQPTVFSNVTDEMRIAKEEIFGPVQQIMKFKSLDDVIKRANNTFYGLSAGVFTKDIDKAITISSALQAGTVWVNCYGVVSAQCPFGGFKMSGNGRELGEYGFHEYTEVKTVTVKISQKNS

[7] = target: T2, Aldehyde dehydrogenase 1A1 (Homo sapiens) (UniProt P00352); experiment: as §2
T2 sequence (whole entry): T1 sequence (P00352 whole entry)

HCT-116 [8] = experiment: Induction of apoptosis in human HCT116 cells assessed as necrotic cells at 5 uM after 24 hrs by annexin V-FITC/propidium iodide staining based flow cytometry (reference value: 5.6%); format: functional
[9] = Toxicity in BALB/c mouse xenografted with human HCT116 cells assessed as effect on kidney tissue at 60 to 90 mg/kg, po administered twice daily for 4 weeks and measured every 3 days by HE staining based assay; format: organism-based, HCT-116; settings: in vivo, 672 h, dose 60-90 mg/kg; in short: as §1
HCT-116 [10] = experiment: Induction of apoptosis in human HCT116 cells assessed as viable cells at 10 uM after 24 hrs by annexin V-FITC/propidium iodide staining based flow cytometry (reference value: 88.3%); format: functional; settings: read-out: Activity
HCT-116 [11] = experiment: Cytotoxicity against human HCT-116 cells assessed as reduction in cell viability incubated for 72 hrs by MTT assay; format: functional, cell-based; settings: HCT-116, 72 h
In short: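 About 5 × 10³ cells/well, seeded overnight at 37 °C, 5% CO₂, in DMEM or RPMI-1640 with 10% FBS and antibiotics. DMSO-dissolved compounds diluted in medium, exposure 72 h.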

For `O=C(NCCO)c1ccc2c(c1)nc(Nc1cccc(Cl)c1)c1ccncc12`, the Activity [1] was “Non-Toxic”, the inhibition (HCT-116 [2]) was “Active” and the Activity [3] was “Non-Toxic”. The Activity (HCT-116 [4]) was “Active”, the Activity (HCT-116 [5]) was 14.3% and the IC50 [6] was 100 nM. The inhibition [7] was “Dose-Dependent Effect”, the Activity (HCT-116 [8]) was 7% and the Activity [9] was “Non-Toxic”. The viability at 10 µM (HCT-116 [10]) was 56.4% and the IC50 (HCT-116 [11]) was 3070 nM.
